Data reported in ChEMBL document CHEMBL1123801, “Synthesis and antifungal activity of new 1-vinylimidazoles” (1987).
Values after ≈ are worked out from the molar mass of the structure shown.

What was measured:
[1] = system: Trichophyton benhamiae; experiment: Minimum inhibitory concentration against Trichophyton asteroides; assay type: functional
Procedure, shortened: (§1)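 Broth microdilution in Sabouraud's glucose broth. Final inocula 1×10^5 cells/mL for the yeast (C. albicans) and 1×10^5 conidia/mL for the mold (A. fumigatus) and the dermatophyte (T. asteroides). MIC read as the fungistatic end point. Lowest value of duplicated experiments.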

[2] = system: Candida albicans; experiment: Inhibition of pseudomycelium formation of Candida albicans.; assay type: functional; details: read-out: MEC
Procedure, shortened: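 C. albicans KE-2 (clinical isolate), final inoculum 1×10^6 yeast cells/mL in EMEM with 20% calf serum. Compounds serially diluted by the microtiter dilution system used for MICs. After incubation, wells Giemsa-stained (5% in phosphate buffer) and examined microscopically. MEC (μg/mL) = lowest concentration preventing typical pseudomycelium formation. Lowest value of duplicated experiments.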

[3] = system: Aspergillus fumigatus; experiment: Minimum inhibitory concentration (MIC) against Aspergillus fumigatus; assay type: functional; procedure, shortened: as §1
[4] = system: Candida albicans; experiment: Minimum inhibitory concentration (MIC) against Candida albicans; assay type: functional; procedure, shortened: as §1
[5] = system: Candida albicans; experiment: Minimum inhibitory concentration against Candida albicans IFO 1388; assay type: functional
Procedure, shortened: (§2)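 Agar dilution on Sabouraud's glucose agar. Inocula 1×10^6 cells/mL for the yeast strains (C. albicans IFO 1060, 1388) and 1×10^6 conidia/mL for the dermatophytes (T. mentagrophytes IFO 5809, 5810; T. rubrum IFO 5467, 5807). MIC in μg/mL, lowest value of duplicated experiments.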

[6] = system: Trichophyton rubrum; experiment: Minimum inhibitory concentration against Trichophyton rubrum IFO 5467; assay type: functional; procedure, shortened: as §2
[7] = system: Trichophyton rubrum; experiment: Minimum inhibitory concentration against Trichophyton rubrum IFO 5807; assay type: functional; procedure, shortened: as §2
[8] = system: Candida albicans; experiment: Minimum inhibitory concentration against Candida albicans IFO 1060; assay type: functional; procedure, shortened: as §2
[9] = system: Trichophyton benhamiae; experiment: Minimum inhibitory concentration against Trichophyton mentagrophytes IFO 5810; assay type: functional, Arthroderma benhamiae; procedure, shortened: as §2
[10] = system: Trichophyton benhamiae; experiment: Minimum inhibitory concentration against Trichophyton mentagrophytes IFO 5809; assay type: functional, Arthroderma benhamiae; procedure, shortened: as §2

SMILES | MIC [1] | MIC [3] | MIC [4] | MIC [5] | MIC [6] | MIC [7] | MIC [8] | MIC [9] | MIC [10] | minimal effective concentration [2]
CCCOc1ccccc1C(=C(C)C)n1ccnc1 | 0.2 µg/mL (≈ 0.78 µM) | 0.8 µg/mL (≈ 3.12 µM) | 12.5 µg/mL (≈ 48.8 µM) |  |  |  |  |  |  | 0.31 µg/mL
C=C(c1ccccc1OCc1cccc(Cl)c1)n1ccnc1 [CROCONAZOLE] | 0.1 µg/mL (≈ 0.322 µM) | 3.1 µg/mL (≈ 9.97 µM) | 3.1 µg/mL (≈ 9.97 µM) | 12.5 µg/mL (≈ 40.2 µM) | 0.4 µg/mL (≈ 1.29 µM) | 0.4 µg/mL (≈ 1.29 µM) | 6.3 µg/mL (≈ 20.3 µM) | 0.8 µg/mL (≈ 2.57 µM) | 0.8 µg/mL (≈ 2.57 µM) | 
CCC(CC)=C(c1cc(Cl)ccc1OCc1ccc(Cl)cc1)n1cncn1 | > 100 µg/mL | > 100 µg/mL | > 100 µg/mL |  |  |  |  |  |  | 20 µg/mL
C=C(c1cc(Cl)ccc1OCCC(C)C)n1cncn1 | 0.8 µg/mL (≈ 2.74 µM) | > 100 µg/mL | > 100 µg/mL |  |  |  |  |  |  | 20 µg/mL
CCCOc1ccccc1/C(=C\CN(C)C)n1ccnc1 | 12.5 µg/mL (≈ 43.8 µM) | > 100 µg/mL | > 100 µg/mL |  |  |  |  |  |  | 0.31 µg/mL
C/C(CN(C)C)=C(\c1ccccc1OCC(C)C)n1ccnc1 | 0.8 µg/mL (≈ 2.55 µM) | > 100 µg/mL | > 100 µg/mL |  |  |  |  |  |  | 0.63 µg/mL
CC(C)COc1ccccc1/C(=C/CN(C)C)n1ccnc1 | > 100 µg/mL | > 100 µg/mL | > 100 µg/mL |  |  |  |  |  |  | 5 µg/mL
CC(C)COc1ccccc1/C(=C\CN(C)C)n1ccnc1 | 6.3 µg/mL (≈ 21 µM) | > 100 µg/mL | > 100 µg/mL |  |  |  |  |  |  | 0.16 µg/mL
CCCOc1ccc(Cl)cc1C(=C(C)C)n1ccnc1 | 0.2 µg/mL (≈ 0.688 µM) | 6.3 µg/mL (≈ 21.7 µM) | 25 µg/mL (≈ 86 µM) |  |  |  |  |  |  | 0.31 µg/mL
CCCCOc1ccccc1C(=C(C)C)n1ccnc1 | 0.1 µg/mL (≈ 0.37 µM) | 1.6 µg/mL (≈ 5.92 µM) | 50 µg/mL (≈ 185 µM) |  |  |  |  |  |  | 0.31 µg/mL
CC(C)COc1ccc(Cl)cc1/C(=C\CN(C)C)n1ccnc1 | 0.8 µg/mL (≈ 2.4 µM) | > 100 µg/mL | > 100 µg/mL |  |  |  |  |  |  | 2.5 µg/mL
COc1ccc(Cl)cc1/C(=C/c1ccccc1)n1ccnc1 | 6.2 µg/mL (≈ 19.9 µM) | 25 µg/mL (≈ 80.4 µM) | 12.5 µg/mL (≈ 40.2 µM) |  |  |  |  |  |  | > 20 µg/mL
CC(C)COc1ccc(Cl)cc1/C(=C\CN(C)C)n1cncn1 | 12.5 µg/mL (≈ 37.3 µM) | > 100 µg/mL | > 100 µg/mL |  |  |  |  |  |  | 0.31 µg/mL

Now from value to molecule, other results behind:

MIC [1] | MIC [3] | MIC [4] | MIC [5] | MIC [6] | MIC [7] | MIC [8] | MIC [9] | MIC [10] | SMILES | minimal effective concentration [2]
0.1 µg/mL (≈ 0.277 µM) | 6.3 µg/mL (≈ 17.4 µM) | 12.5 µg/mL (≈ 34.6 µM) |  |  |  |  |  |  | CC(C)COc1ccccc1/C(=C/CN(C)c1ccccc1)n1ccnc1 | 5 µg/mL
0.1 µg/mL (≈ 0.361 µM) | 6.3 µg/mL (≈ 22.8 µM) | 25 µg/mL (≈ 90.3 µM) |  |  |  |  |  |  | C/C=C(/c1cc(Cl)ccc1OCCC)n1ccnc1 | 0.63 µg/mL
0.1 µg/mL (≈ 0.344 µM) | 0.4 µg/mL (≈ 1.38 µM) | 12.5 µg/mL (≈ 43 µM) |  |  |  |  |  |  | C=C(c1ccccc1OCCc1ccccc1)n1ccnc1 | 1.25 µg/mL
0.1 µg/mL (≈ 0.308 µM) | 3.1 µg/mL (≈ 9.54 µM) | 6.2 µg/mL (≈ 19.1 µM) | 12.5 µg/mL (≈ 38.5 µM) | 0.8 µg/mL (≈ 2.46 µM) | 0.8 µg/mL (≈ 2.46 µM) | 12.5 µg/mL (≈ 38.5 µM) | 0.8 µg/mL (≈ 2.46 µM) | 0.8 µg/mL (≈ 2.46 µM) | C/C=C(\c1ccccc1OCc1ccc(Cl)cc1)n1ccnc1 | 
0.1 µg/mL (≈ 0.361 µM) | 0.8 µg/mL (≈ 2.89 µM) | 50 µg/mL (≈ 181 µM) |  |  |  |  |  |  | C=C(c1cc(Cl)ccc1OCC(C)C)n1ccnc1 | 1.25 µg/mL
0.1 µg/mL (≈ 0.413 µM) | 1.6 µg/mL (≈ 6.6 µM) | 100 µg/mL (≈ 413 µM) |  |  |  |  |  |  | C=C(c1ccccc1OCC(C)C)n1ccnc1 | 0.63 µg/mL
0.1 µg/mL (≈ 0.29 µM) | 3.1 µg/mL (≈ 8.98 µM) | 12.5 µg/mL (≈ 36.2 µM) | 12.5 µg/mL (≈ 36.2 µM) | 0.8 µg/mL (≈ 2.32 µM) | 0.8 µg/mL (≈ 2.32 µM) | 12.5 µg/mL (≈ 36.2 µM) | 1.6 µg/mL (≈ 4.63 µM) | 1.6 µg/mL (≈ 4.63 µM) | C=C(c1cc(Cl)ccc1OCc1ccc(Cl)cc1)n1ccnc1 | 
0.1 µg/mL (≈ 0.39 µM) | 0.4 µg/mL (≈ 1.56 µM) | 25 µg/mL (≈ 97.5 µM) |  |  |  |  |  |  | C=C(c1ccccc1OCCC(C)C)n1ccnc1 | 0.63 µg/mL
0.1 µg/mL (≈ 0.352 µM) | 6.3 µg/mL (≈ 22.2 µM) | 25 µg/mL (≈ 87.9 µM) |  |  |  |  |  |  | CC(C)=C(c1ccccc1OCC(C)(C)C)n1ccnc1 | 0.31 µg/mL
